Results taken from ChEMBL document CHEMBL1833921, “Synthesis and biological evaluation of phenstatin metabolites” (Bioorg Med Chem, 2011).

What was measured:
HT-29 = experiment: Cytotoxicity against human HT29 cells after 48 hrs by sulforhodamine B assay; assay type: functional; details: HT-29, 48 h
A549 [1] = experiment: Cytotoxicity against human A549 cells after 48 hrs by sulforhodamine B assay; assay type: functional; details: A549, 48 h
HL-60 = experiment: Cytotoxicity against human HL60 cells after 48 hrs by sulforhodamine B assay; assay type: functional; details: HL-60, 48 h
[2] = Inhibition of bovine brain tubulin polymerization after 30 mins by turbidimetry analysis; design: species or system Bos taurus
Outline: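 Lyophilized bovine brain tubulin (97%) reconstituted to 5 mg/mL in 80 mM PIPES pH 6.9, 2 mM MgCl₂, 0.5 mM EGTA, 1.0 mM GTP and 5% glycerol. Compound in DMSO was added to this solution in a quartz cuvette at 0 °C. Assembly was followed as the rise in absorbance at 340 nm at 37 °C. IC₅₀ is the molar concentration halving the extent of assembly after 30 min.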

MCF7 = experiment: Cytotoxicity against human MCF7 cells after 48 hrs by sulforhodamine B assay; assay type: functional; details: MCF7, 48 h
SF-295 = experiment: Cytotoxicity against human SF295 cells after 48 hrs by sulforhodamine B assay; assay type: functional; details: SF-295, 48 h
DU-145 = experiment: Cytotoxicity against human DU145 cells after 48 hrs by sulforhodamine B assay; assay type: functional; details: DU-145, 48 h
A498 = experiment: Cytotoxicity against human A498 cells after 48 hrs by sulforhodamine B assay; assay type: functional; details: A498, 48 h
OVCAR-3 = experiment: Cytotoxicity against human OVCAR3 cells after 48 hrs by sulforhodamine B assay; assay type: functional; details: OVCAR-3, 48 h
MDA-MB-435 = experiment: Cytotoxicity against human MDA-MB-435 cells after 48 hrs by sulforhodamine B assay; assay type: functional; details: MDA-MB-435, 48 h
MDA-MB-468 = experiment: Cytotoxicity against human MDA-MB-468 cells after 48 hrs by sulforhodamine B assay; assay type: functional; details: MDA-MB-468, 48 h
Hs-578T = experiment: Cytotoxicity against human HS578T cells after 48 hrs by sulforhodamine B assay; assay type: functional
MDA-MB-231 = experiment: Cytotoxicity against human MDA-MB-231/ATCC cells after 48 hrs by sulforhodamine B assay; assay type: functional; details: MDA-MB-231, 48 h
SF-539 = experiment: Cytotoxicity against human SF539 cells after 48 hrs by sulforhodamine B assay; assay type: functional; details: SF-539, 48 h
UO-31 = experiment: Cytotoxicity against human UO31 cells after 48 hrs by sulforhodamine B assay; assay type: functional; details: UO-31, 48 h
SN12C = experiment: Cytotoxicity against human SN12C cells after 48 hrs by sulforhodamine B assay; assay type: functional
RXF 393 = experiment: Cytotoxicity against human RXF393 cells after 48 hrs by sulforhodamine B assay; assay type: functional; details: RXF 393, 48 h
CAKI-1 = experiment: Cytotoxicity against human Caki1 cells after 48 hrs by sulforhodamine B assay; assay type: functional; details: CAKI-1, 48 h
SK-OV-3 = experiment: Cytotoxicity against human SKOV3 cells after 48 hrs by sulforhodamine B assay; assay type: functional; details: SK-OV-3, 48 h
NCI/ADR-RES = experiment: Cytotoxicity against human NCI/ADR-RES cells after 48 hrs by sulforhodamine B assay; assay type: functional
OVCAR-5 = experiment: Cytotoxicity against human OVCAR5 cells after 48 hrs by sulforhodamine B assay; assay type: functional; details: OVCAR-5, 48 h
OVCAR-4 = experiment: Cytotoxicity against human OVCAR4 cells after 48 hrs by sulforhodamine B assay; assay type: functional; details: OVCAR-4, 48 h
UACC-62 = experiment: Cytotoxicity against human UACC62 cells after 48 hrs by sulforhodamine B assay; assay type: functional; details: UACC-62, 48 h
SK-MEL-28 = experiment: Cytotoxicity against human SK-MEL-28 cells after 48 hrs by sulforhodamine B assay; assay type: functional; details: SK-MEL-28, 48 h
SK-MEL-2 = experiment: Cytotoxicity against human SK-MEL-2 cells after 48 hrs by sulforhodamine B assay; assay type: functional; details: SK-MEL-2, 48 h
M14 = experiment: Cytotoxicity against human M14 cells after 48 hrs by sulforhodamine B assay; assay type: functional; details: M14, 48 h
KM12 = experiment: Cytotoxicity against human KM12 cells after 48 hrs by sulforhodamine B assay; assay type: functional; details: KM12, 48 h
HCT-15 = experiment: Cytotoxicity against human HCT15 cells after 48 hrs by sulforhodamine B assay; assay type: functional; details: HCT-15, 48 h
HCT-116 = experiment: Cytotoxicity against human HCT116 cells after 48 hrs by sulforhodamine B assay; assay type: functional; details: HCT-116, 48 h
NCI-H522 = experiment: Cytotoxicity against human NCI-H522 cells after 48 hrs by sulforhodamine B assay; assay type: functional; details: NCI-H522, 48 h
COLO 205 = experiment: Cytotoxicity against human COLO205 cells after 48 hrs by sulforhodamine B assay; assay type: functional; details: COLO 205, 48 h
NCI-H460 = experiment: Cytotoxicity against human NCI-H460 cells after 48 hrs by sulforhodamine B assay; assay type: functional; details: NCI-H460, 48 h
EKVX = experiment: Cytotoxicity against human EKVX cells after 48 hrs by sulforhodamine B assay; assay type: functional
NCI-H322M = experiment: Cytotoxicity against human NCI-H322M cells after 48 hrs by sulforhodamine B assay; assay type: functional
A549 [3] = experiment: Cytotoxicity against human A549/ATCC cells after 48 hrs by sulforhodamine B assay; assay type: functional; details: A549, 48 h
K562 = experiment: Cytotoxicity against human K562 cells after 48 hrs by sulforhodamine B assay; assay type: functional; details: K562, 48 h
CCRF-CEM = experiment: Cytotoxicity against human CCRF-CEM cells after 48 hrs by sulforhodamine B assay; assay type: functional
HL-60(TB) = experiment: Cytotoxicity against human HL-60(TB) cells after 48 hrs by sulforhodamine B assay; assay type: functional; details: HL-60, 48 h
SF-268 = experiment: Cytotoxicity against human SF268 cells after 48 hrs by sulforhodamine B assay; assay type: functional; details: SF-268, 48 h
HCC 2998 = experiment: Cytotoxicity against human HCC2998 cells after 48 hrs by sulforhodamine B assay; assay type: functional; details: HCC 2998, 48 h

| SMILES | GI50 (HT-29) [nM] | GI50 (A549 [1]) [nM] | GI50 (HL-60) [nM] | IC50 [2] [nM] | GI50 (MCF7) [nM] | GI50 (SF-295) [nM] | GI50 (DU-145) [nM] | GI50 (A498) [nM] | GI50 (OVCAR-3) [nM] | GI50 (MDA-MB-435) [nM] | GI50 (MDA-MB-468) [nM] | GI50 (Hs-578T) [nM] | GI50 (MDA-MB-231) [nM] | GI50 (SF-539) [nM] | GI50 (UO-31) [nM] | GI50 (SN12C) [nM] | GI50 (RXF 393) [nM] | GI50 (CAKI-1) [nM] | GI50 (SK-OV-3) [nM] | GI50 (NCI/ADR-RES) [nM] | other results |
| --- | --- | --- | --- | --- | --- | --- | --- | --- | --- | --- | --- | --- | --- | --- | --- | --- | --- | --- | --- | --- | --- |
| COc1ccc(C(=O)c2cc(OC)c(OC)c(OC)c2)cc1N | 33 | 57 | 30 | 1500 |  |  |  |  |  |  |  |  |  |  |  |  |  |  |  |  |  |
| COc1ccc(C(=O)c2cc(OC)c(OC)c(OC)c2)c(OC)c1N | 32.3 | 39 | 33.1 | 10000 | 10.6 | 19.9 | 27.4 | 22.1 | 20.2 | < 10000 |  |  |  |  |  |  |  |  |  |  |  |
| COc1ccc(C(=O)c2cc(OC)c(OC)c(OC)c2)c(OC)c1NC(C)=O | 4330 | 4620 | 3530 | > 50000 | 9600 | 293 | 292 | 85.5 | 3300 |  |  |  |  |  |  |  |  |  |  |  |  |
| COc1ccc(C(=O)c2cc(OC)c(OC)c(OC)c2)c(N)c1 | 42 |  |  | 400 | 23 |  | 36 |  |  |  |  |  |  |  |  |  |  |  |  |  |  |
| COc1ccc(C(=O)c2cc(OC)c(O)c(OC)c2)cc1OC |  |  |  | > 100000 | 433 | 2080 | 4490 | 3360 | 2330 | 273 | 1970 | 4920 | 4790 | 2960 | 2160 | 6680 | 1880 | 3010 | 2200 | 854 | GI50 (OVCAR-5): 12900 nM; GI50 (OVCAR-4): > 100000 nM; GI50 (UACC-62): 8410 nM; GI50 (SK-MEL-28): 9460 nM; GI50 (SK-MEL-2): 5290 nM; GI50 (M14): 902 nM; GI50 (KM12): 1090 nM; GI50 (HCT-15): 2070 nM; GI50 (HCT-116): 2500 nM; GI50 (NCI-H522): 3640 nM; GI50 (COLO 205): 14200 nM; GI50 (NCI-H460): 3440 nM; GI50 (EKVX): > 100000 nM; GI50 (NCI-H322M): 3440 nM; GI50 (A549 [3]): 59100 nM; GI50 (K562): 666 nM; GI50 (CCRF-CEM): 4050 nM; GI50 (HL-60(TB)): 1250 nM |
| COc1cc(C(=O)c2ccc(OC)c(O)c2OC)cc(OC)c1O |  |  |  | 14900 | 1010 | 1400 | 818 | 1700 | 363 | 282 | 864 | 358 | 2160 | 611 | 16600 | 13700 | 755 | 1900 | 912 | 515 | GI50 (SF-268): 4250 nM; GI50 (OVCAR-5): 4920 nM; GI50 (OVCAR-4): 100000 nM; GI50 (UACC-62): 5010 nM; GI50 (SK-MEL-28): 100000 nM; GI50 (SK-MEL-2): 100000 nM; GI50 (M14): 455 nM; GI50 (KM12): 409 nM; GI50 (HCT-15): 611 nM; GI50 (HCT-116): 1410 nM; GI50 (HCC 2998): 2890 nM; GI50 (NCI-H522): 290 nM; GI50 (COLO 205): 4830 nM; GI50 (NCI-H460): 1970 nM; GI50 (EKVX): 4760 nM; GI50 (NCI-H322M): 4990 nM; GI50 (A549 [3]): 3470 nM; GI50 (K562): 153 nM; GI50 (CCRF-CEM): 896 nM; GI50 (HL-60(TB)): 364 nM |
| COc1cc(C(=O)c2ccc3c(c2)oc(=O)n3S(C)(=O)=O)cc(OC)c1OC |  |  |  | > 100000 | 4430 | 1610 | 3040 | 3110 | 1560 | 289 | 2820 | 3160 | 4850 | 2360 | 6810 | 7790 | 4630 | 2640 | 2840 | 2030 | GI50 (SF-268): 7950 nM; GI50 (OVCAR-5): 5770 nM; GI50 (OVCAR-4): 22300 nM; GI50 (UACC-62): 5300 nM; GI50 (SK-MEL-28): 11300 nM; GI50 (SK-MEL-2): 5110 nM; GI50 (M14): 1360 nM; GI50 (KM12): 1150 nM; GI50 (HCT-15): 2000 nM; GI50 (HCT-116): 2310 nM; GI50 (HCC 2998): 6750 nM; GI50 (NCI-H522): 2340 nM; GI50 (COLO 205): 2500 nM; GI50 (NCI-H460): 2640 nM; GI50 (EKVX): 4580 nM; GI50 (NCI-H322M): 5380 nM; GI50 (A549 [3]): 4680 nM; GI50 (K562): 588 nM; GI50 (CCRF-CEM): 3350 nM; GI50 (HL-60(TB)): 2520 nM |
| COc1ccc(C(=O)c2cc(OC)c(OC)c(OC)c2)c(O)c1O [HYDROXYPHENSTATIN] |  |  |  | 800 |  | 120 | 144 |  |  |  |  |  |  |  |  |  |  |  |  |  |  |
| COc1ccc(/C=C/c2cc(OC)c(OC)c(OC)c2)c(O)c1O |  |  |  | 1900 |  |  | 512 |  |  |  |  |  |  |  |  |  |  |  |  |  |  |
